Results from ChEMBL document CHEMBL3992536, “Discovery of a Novel Series of Orally Bioavailable and CNS Penetrant Glucagon-like Peptide-1 Receptor (GLP-1R) Noncompetitive Antagonists Based on a 1,3-Disubstituted-7-aryl-5,5-bis(trifluoromethyl)-5,8-dihydropyrimido[4,5-d]pyrimidine-2,4(1H,3H)-dione Core” (J Med Chem, 2017).
Active and inactive are the calls of the source. The calls are words filed in the database; no cut-off is given here.

Legend:
[1] = target: T1, Glucagon-like peptide 1 receptor (Homo sapiens, UniProt P43220); assay: Antagonist activity at human GLP-1R expressed in TREx293 cells co-expressing cAMP sensitive luciferase assessed as inhibition of GLP1 (7 to 36 residues) amide-induced cAMP accumulation after 90 mins by GloSensor cAMP assay; type: functional, cell-based
T1 sequence (P43220 whole entry, the tested form may be a part): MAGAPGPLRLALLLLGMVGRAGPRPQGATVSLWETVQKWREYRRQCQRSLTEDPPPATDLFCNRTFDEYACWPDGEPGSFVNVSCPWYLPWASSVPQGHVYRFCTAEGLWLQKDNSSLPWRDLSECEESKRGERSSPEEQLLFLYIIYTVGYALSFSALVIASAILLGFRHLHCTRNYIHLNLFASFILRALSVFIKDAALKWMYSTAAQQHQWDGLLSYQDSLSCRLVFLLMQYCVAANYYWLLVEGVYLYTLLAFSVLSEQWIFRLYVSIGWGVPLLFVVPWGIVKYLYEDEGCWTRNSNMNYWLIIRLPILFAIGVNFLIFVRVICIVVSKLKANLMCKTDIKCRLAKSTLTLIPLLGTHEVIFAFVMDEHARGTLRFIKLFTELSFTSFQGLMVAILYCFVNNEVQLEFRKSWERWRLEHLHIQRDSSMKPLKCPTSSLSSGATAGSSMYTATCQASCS
Outline: (§1)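 GloSensor cAMP luminescence read-out in TREx293 HEK cells expressing GLP-1R. IC50 and pIC50 come from the concentration–response curves. n = 3, reported as average ± SEM.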

[2] = target: T1, Glucagon-like peptide 1 receptor; assay: Antagonist activity at human GLP-1R expressed in TREx293 cells co-expressing cAMP sensitive luciferase assessed as inhibition of exendin-4-induced cAMP accumulation after 90 mins by GloSensor cAMP assay; type: functional, cell-based; outline: as §1
[3] = target: T1, Glucagon-like peptide 1 receptor; assay: Antagonist activity at human GLP-1R expressed in TREx293 cells co-expressing cAMP sensitive luciferase assessed as inhibition of GLP1 (7 to 36 residues) amide-induced cAMP accumulation after 90 mins by GloSensor cAMP assay relative to GLP-1; type: functional, cell-based
Outline: (§2)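 TREx293 HEK cells expressing GLP-1R, GloSensor cAMP read-out. The minimum response is expressed as % of the GLP-1 response (GLP-1 min). n = 3, average ± SEM.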

[4] = target: T1, Glucagon-like peptide 1 receptor; assay: Antagonist activity at human GLP-1R expressed in TREx293 cells co-expressing cAMP sensitive luciferase assessed as inhibition of exendin-4-induced cAMP accumulation after 90 mins by GloSensor cAMP assay relative to GLP-1; type: functional, cell-based; outline: as §2
[5] = Plasma clearance in Sprague-Dawley rat at 1 mg/kg, iv or 3 mg/kg via oral gavage by LC-MS/MS analysis; type: ADME, organism-based
Outline: (§3)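 Rat PK study with dosing at 1 mg/kg iv and 3 mg/kg po. The study reports plasma clearance (mL min⁻¹ kg⁻¹), t1/2 (min), Vss (L/kg) and oral bioavailability F (%).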

[6] = Half life in Sprague-Dawley rat at 1 mg/kg, iv or 3 mg/kg via oral gavage by LC-MS/MS analysis; type: ADME, organism-based; settings: in vivo; outline: as §3
[7] = Volume of distribution at steady state in Sprague-Dawley rat at 1 mg/kg, iv or 3 mg/kg via oral gavage by LC-MS/MS analysis; type: ADME, organism-based; settings: in vivo, read-out: Vdss; outline: as §3
Glucagon receptor = Glucagon receptor (Homo sapiens, UniProt P47871); assay: Antagonist activity at glucagon receptor (unknown origin)
Sequence of Glucagon receptor (P47871 whole entry, the tested form may be a part): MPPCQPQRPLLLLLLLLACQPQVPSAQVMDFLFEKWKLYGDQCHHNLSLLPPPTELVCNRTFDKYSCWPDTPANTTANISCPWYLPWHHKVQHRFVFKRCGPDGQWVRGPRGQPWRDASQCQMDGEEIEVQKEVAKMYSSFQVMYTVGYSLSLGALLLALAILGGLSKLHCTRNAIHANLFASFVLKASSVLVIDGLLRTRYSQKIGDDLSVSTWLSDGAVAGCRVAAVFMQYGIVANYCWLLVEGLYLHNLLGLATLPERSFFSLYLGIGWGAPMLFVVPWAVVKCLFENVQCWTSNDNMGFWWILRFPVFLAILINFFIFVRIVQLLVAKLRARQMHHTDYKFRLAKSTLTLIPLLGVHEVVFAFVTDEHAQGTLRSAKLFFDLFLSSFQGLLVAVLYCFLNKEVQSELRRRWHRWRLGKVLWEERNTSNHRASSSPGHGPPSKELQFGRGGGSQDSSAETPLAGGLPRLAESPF

[8] = target: T1, Glucagon-like peptide 1 receptor; assay: Non-competitive antagonism/negative allosteric modulation of human GLP-1R expressed in TREx293 cells co-expressing cAMP sensitive luciferase assessed as inhibition of fixed concentration of GLP1 (7 to 36 residues) amide-induced cAMP accumulation by measuring decrease in GLP-1 maximum response at 0.3 to 10 uM after 90 mins by GloSensor cAMP assay; type: functional, cell-based
Outline: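 A full GLP-1 (7−36) amide concentration–response curve is run in GLP-1R TREx293 HEK cells with GloSensor cAMP detection. It is repeated in the presence of increasing fixed concentrations of antagonist, and the decrease in the GLP-1 maximal response is followed. n = 3.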

[9] = target: T2, Glucagon-like peptide 1 receptor (Mus musculus) (UniProt O35659); assay: Antagonist activity at GLP-1R in C57BL/6J mouse primary islets assessed as inhibition of exendin-4-induced increase in glucose-stimulated insulin secretion at 1 uM after 60 mins by radio-immunoassay
T2 sequence (whole entry): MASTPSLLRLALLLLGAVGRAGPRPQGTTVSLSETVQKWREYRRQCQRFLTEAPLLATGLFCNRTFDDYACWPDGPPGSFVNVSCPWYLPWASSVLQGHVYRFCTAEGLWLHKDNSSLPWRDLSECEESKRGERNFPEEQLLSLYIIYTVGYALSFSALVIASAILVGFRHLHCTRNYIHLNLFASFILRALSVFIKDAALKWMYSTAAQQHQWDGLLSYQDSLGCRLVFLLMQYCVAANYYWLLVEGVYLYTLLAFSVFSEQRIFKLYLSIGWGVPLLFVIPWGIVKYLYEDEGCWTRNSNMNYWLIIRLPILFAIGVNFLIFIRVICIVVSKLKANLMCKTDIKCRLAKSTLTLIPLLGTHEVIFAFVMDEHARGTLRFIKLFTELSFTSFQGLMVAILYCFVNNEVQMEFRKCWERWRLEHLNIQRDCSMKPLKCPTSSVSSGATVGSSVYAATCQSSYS

Cytochrome P450 1A2 = target: T3, Cytochrome P450 1A2 (Homo sapiens, UniProt P05177); assay: Inhibition of CYP1A2 in human liver microsomes using phenacetin as substrate preincubated for 15 mins followed by NADPH addition measured after 8 mins by LC-MS/MS analysis; type: ADME
T3 sequence (P05177 whole entry): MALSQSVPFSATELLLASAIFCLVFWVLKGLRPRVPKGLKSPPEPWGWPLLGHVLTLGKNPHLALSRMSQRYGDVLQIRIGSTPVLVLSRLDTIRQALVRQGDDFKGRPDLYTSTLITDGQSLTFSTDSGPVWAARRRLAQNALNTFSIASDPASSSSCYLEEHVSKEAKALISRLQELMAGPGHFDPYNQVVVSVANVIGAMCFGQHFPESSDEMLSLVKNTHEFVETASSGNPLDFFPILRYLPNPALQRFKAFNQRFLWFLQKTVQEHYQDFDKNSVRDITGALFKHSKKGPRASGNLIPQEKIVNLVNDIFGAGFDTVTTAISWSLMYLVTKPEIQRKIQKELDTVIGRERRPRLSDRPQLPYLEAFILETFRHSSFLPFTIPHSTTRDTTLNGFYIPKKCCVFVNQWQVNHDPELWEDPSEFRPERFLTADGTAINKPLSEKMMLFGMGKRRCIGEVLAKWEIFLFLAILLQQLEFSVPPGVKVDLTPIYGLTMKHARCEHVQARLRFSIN

Cytochrome P450 2C9 = Cytochrome P450 2C9 (Homo sapiens, UniProt P11712); assay: Inhibition of CYP2C9 in human liver microsomes using diclofenac as substrate preincubated for 15 mins followed by NADPH addition measured after 8 mins by LC-MS/MS analysis; type: ADME
Sequence of Cytochrome P450 2C9 (P11712 whole entry): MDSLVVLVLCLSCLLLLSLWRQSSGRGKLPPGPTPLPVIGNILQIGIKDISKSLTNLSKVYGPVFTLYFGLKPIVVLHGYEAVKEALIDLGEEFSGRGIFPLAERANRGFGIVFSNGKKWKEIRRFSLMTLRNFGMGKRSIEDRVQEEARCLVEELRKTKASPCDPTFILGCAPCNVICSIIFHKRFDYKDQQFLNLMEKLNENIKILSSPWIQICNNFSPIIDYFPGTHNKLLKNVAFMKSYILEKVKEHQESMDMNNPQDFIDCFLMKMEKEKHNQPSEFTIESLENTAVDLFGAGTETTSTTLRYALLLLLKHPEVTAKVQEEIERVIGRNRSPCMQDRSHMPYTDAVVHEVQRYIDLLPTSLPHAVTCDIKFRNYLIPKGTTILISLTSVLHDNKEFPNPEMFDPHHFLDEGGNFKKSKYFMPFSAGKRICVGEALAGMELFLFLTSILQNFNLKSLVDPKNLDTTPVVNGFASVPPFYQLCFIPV

Cytochrome P450 3A4 = Cytochrome P450 3A4 (Homo sapiens, UniProt P08684); assay: Inhibition of CYP3A4 in human liver microsomes using midazolam as substrate preincubated for 15 mins followed by NADPH addition measured after 8 mins by LC-MS/MS analysis; type: ADME
Sequence of Cytochrome P450 3A4 (P08684 whole entry): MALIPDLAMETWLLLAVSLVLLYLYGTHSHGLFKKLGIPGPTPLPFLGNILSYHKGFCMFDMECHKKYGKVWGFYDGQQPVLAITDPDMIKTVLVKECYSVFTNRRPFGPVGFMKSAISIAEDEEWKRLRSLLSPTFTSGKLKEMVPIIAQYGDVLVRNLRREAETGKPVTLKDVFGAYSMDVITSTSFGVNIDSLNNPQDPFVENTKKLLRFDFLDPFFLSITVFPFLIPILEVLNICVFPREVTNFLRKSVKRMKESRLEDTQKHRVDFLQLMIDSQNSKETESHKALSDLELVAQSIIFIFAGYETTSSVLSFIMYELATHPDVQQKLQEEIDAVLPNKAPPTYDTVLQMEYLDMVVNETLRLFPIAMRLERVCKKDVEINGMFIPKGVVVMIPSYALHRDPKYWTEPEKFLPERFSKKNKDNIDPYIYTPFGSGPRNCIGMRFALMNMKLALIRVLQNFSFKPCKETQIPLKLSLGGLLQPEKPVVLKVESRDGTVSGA

Cytochrome P450 2D6 = Cytochrome P450 2D6 (Homo sapiens, UniProt P10635); assay: Inhibition of CYP2D6 in human liver microsomes using dextromethorphan as substrate preincubated for 15 mins followed by NADPH addition measured after 8 mins by LC-MS/MS analysis; type: ADME
Sequence of Cytochrome P450 2D6 (P10635 whole entry): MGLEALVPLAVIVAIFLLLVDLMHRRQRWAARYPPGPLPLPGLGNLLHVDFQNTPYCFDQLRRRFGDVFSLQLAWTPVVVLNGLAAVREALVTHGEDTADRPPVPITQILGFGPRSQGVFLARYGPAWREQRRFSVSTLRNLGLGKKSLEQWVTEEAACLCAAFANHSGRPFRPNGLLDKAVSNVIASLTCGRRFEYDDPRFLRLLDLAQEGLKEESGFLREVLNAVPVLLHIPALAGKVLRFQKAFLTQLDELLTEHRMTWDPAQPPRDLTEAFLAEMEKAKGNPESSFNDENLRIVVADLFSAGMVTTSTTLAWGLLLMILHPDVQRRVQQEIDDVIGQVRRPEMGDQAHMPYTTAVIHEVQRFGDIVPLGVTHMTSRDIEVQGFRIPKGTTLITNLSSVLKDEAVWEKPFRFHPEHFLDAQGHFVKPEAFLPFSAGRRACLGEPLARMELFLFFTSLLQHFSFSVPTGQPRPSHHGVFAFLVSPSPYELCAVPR

[10] = Fraction unbound in rat plasma at 5 uM after 4 hrs by LC-MS/MS based equilibrium dialysis method; type: ADME, cell-free
[11] = Fraction unbound in human plasma at 5 uM after 4 hrs by LC-MS/MS based equilibrium dialysis method; type: ADME, cell-free
[12] = Drug uptake in Sprague-Dawley rat plasma at 3 mg/kg via oral gavage after 1 hr by LC-MS/MS analysis; type: ADME, organism-based
Outline: (§4)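 Rat distribution study: single 3 mg/kg oral dose. Plasma (ng/mL) and brain concentrations are measured at 1 h, and brain/plasma Kp is calculated from them.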

[13] = Drug uptake in Sprague-Dawley rat brain at 3 mg/kg via oral gavage after 1 hr by LC-MS/MS analysis; type: ADME, organism-based; settings: read-out: Drug uptake; outline: as §4
[14] = Ratio of drug level in Sprague-Dawley rat brain to plasma at 3 mg/kg via oral gavage after 1 hr by LC-MS/MS analysis; type: ADME, organism-based; outline: as §4
[15] = Oral bioavailability in Sprague-Dawley rat at 3 mg/kg via gavage by LC-MS/MS analysis; type: ADME, organism-based; settings: in vivo; outline: as §3
Rattus norvegicus [16] = assay: Decrease in blood insulin level in Sprague-Dawley rat at 10 mg/kg, po pretreated for 30 mins followed by glucose challenge measured up to 150 mins by oral glucose tolerance test; type: functional, organism-based
Outline: (§5)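 OGTT in male Sprague-Dawley rats with surgically implanted carotid cannulae, randomized to compound (10 mg/kg po) or vehicle. Dosing is 30 min before a 2 g/kg glucose gavage at time 0. Carotid blood is sampled at intervals for whole blood glucose and insulin.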

Rattus norvegicus [17] = assay: Increase in blood glucose level in Sprague-Dawley rat at 10 mg/kg, po pretreated for 30 mins followed by glucose challenge measured up to 150 mins by oral glucose tolerance test; type: functional, organism-based; outline: as §5
[18] = target: T1, Glucagon-like peptide 1 receptor; assay: Antagonist activity at GLP-1R (unknown origin)

Row | Structure (SMILES) | IC50 [1] [µM] | IC50 [2] [µM] | Emin [3] [%] | Emin [4] [%] | clearance [5] [mL/min/kg] | half-life [6] [h] | Vd [7] [L/kg] | IC50 (Glucagon receptor) [µM] | inhibition [8] | inhibition [9] | IC50 (Cytochrome P450 1A2) [µM] | IC50 (Cytochrome P450 2C9) [µM] | IC50 (Cytochrome P450 3A4) [µM] | IC50 (Cytochrome P450 2D6) [µM] | fraction unbound at 4 h, 5 µM [10] | fraction unbound at 4 h, 5 µM [11] | concentration at 1 h [12] [ng/mL] | concentration at 1 h [13] [ng/g] | Kp at 1 h [14] | bioavailability [15] [%] | other results
1 | COc1cccc(C2=NC(C(F)(F)F)(C(F)(F)F)c3c(n(CC(C)C)c(=O)[nH]c3=O)N2)c1 | 7.2 | 7.2 | 22.7 | 26.4 | – | – | – | – | – | – | – | – | – | – | – | – | – | – | – | – | –
2 | Cn1c2c(c(=O)n(C)c1=O)C(C(F)(F)F)(C(F)(F)F)N=C(c1cccc([N+](=O)[O-])c1)N2 | 0.61 | 0.69 | 16.4 | 15.5 | 3.64 | 0.7 | 0.22 | > 30 | Dose-dependent effect | Active | 25 | 0.47 | > 30 | 21.2 | 0.005 | 0.005 | 76.7 | 2.4 | 0.02 | – | –
3 | O=c1[nH]c(=O)n(Cc2ccccc2)c2c1C(C(F)(F)F)(C(F)(F)F)N=C(c1cccs1)N2 | 1.3 | 1.5 | 36.2 | 32 | – | – | – | – | – | – | – | – | – | – | – | – | – | – | – | – | –
4 | Cn1c2c(c(=O)n(C)c1=O)C(C(F)(F)F)(C(F)(F)F)NC(c1ccc(Cl)cc1)=N2 | 0.65 | 0.69 | 20.9 | 19.7 | 4.79 | 9.78 | 3.57 | > 30 | Dose-dependent effect | Active | 4.01 | 0.41 | > 30 | > 30 | 0.011 | 0.007 | 45 | 65.1 | 1.45 | 50 | Activity (Rattus norvegicus [16]): Active; Activity (Rattus norvegicus [17]): Active
5 | COc1cccc(C2=NC(C(F)(F)F)(C(F)(F)F)c3c(n(-c4ccc(Cl)cc4)c(=O)[nH]c3=O)N2)c1 | 5.9 | 5.8 | 16.8 | 23.9 | 36.4 | 2.42 | 0.69 | > 30 | – | – | > 30 | 3.78 | 16.4 | 8.13 | 0.002 | 0.003 | 1140 | 37.1 | 0.03 | 100 | –
6 | COc1ccc2c(c1)N(c1ccccc1F)C(=O)[C@@]2(CCC(=O)O)NC(=O)c1cc2ccccc2cn1 | – | – | – | – | – | – | – | – | – | – | – | – | – | – | – | – | – | – | – | – | IC50 [18]: 21 µM
